PKD1 kinase inh = inhibitors of human PKD1 kinase. inhibition, % (test concentration not listed). Q15139. PKD1 kinase fluorescence polarization assay. actives 0.056% (n = 200,000); in the data active = inhibition above about 50%
Rad51 HR inh = Rad51 (human) homologous recombination inhibition. inhibition, % at 10 µM. actives 0.085% (n = 200,000). AID 1385. hRad51 DNA strand exchange, fluorescence dequenching. Q06609;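 active = inhibition above 40% at the single screening dose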;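 note: 0% = DMSO control wells and 100% = blanks with heterologous ssDNA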
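System: human Rad51 nucleoprotein filaments preassembled on unlabelled ssDNA. Reagent: labelled 47-mer dsDNA for strand exchange. Schedule: 30-min compound preincubation and 15-min exchange, both room temperature. Measured by: FRET fluorescence dequenching, excitation 485 nm, emission 520 nm. Read-out: Fluorescence-based percent inhibition, control- and blank-normalised. Benchmarks: plate controls and plate blanks.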
ROMK mod = modulates human ROMK potassium channel activity | P48048 | AID 1918 | B-score at 10 µM | Tet-inducible ROMK, thallium flux fluorescence; actives lie on both sides | actives 2% (n = 130,000);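 active = signal ratio slope over the read window, or its plate-corrected B-score, at least 3 SD from the plate mean, either direction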;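 note: B-score of the F/F0 ratio slope over 7 to 12 s after thallium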
Cl transport mod = modulates chloride dependent transport by human KCC2 | Q9H2X9 | KCC2 cells, thallium flux FluoZin-2 fluorescence | B-score of Tl+ flux slope (higher = more flux/activation; lower = inhibition) at 10 µM | actives 2.2% (n = 190,000) | AID 1456;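 active = thallium flux slope and its plate-corrected score both differing from the plate sample mean at a set confidence after two filtering rounds, in either direction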;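 note: slope of fluorescence scaled to starting intensity during 10 to 20 s after thallium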
ROMK retest = retested hit modulating human ROMK potassium channel. shares compounds with ROMK mod. ROMK thallium flux, fluorescence ratio; hits give low values. normalized thallium flux (F/F0 slope) at 10 µM. actives 54% (n = 3,000);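 active = Flux at 10 µM at least 3 SD below or above vehicle control mean in one or both replicates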
The depositor's hits bear a star; ? = inconclusive; / = no result given. A selection: hits, their analogues and other compounds. The true share with any hit is near 3%.

SMILES	PKD1 kinase inh	Rad51 HR inh	ROMK mod	Cl transport mod	ROMK retest
COC(=O)c1ccccc1NC(=O)Cn1nc2n(C)c3ccccc3n2c(=O)c1=O	4	8	/	0.37	/
Oc1ccc(Nc2nc(NCC3CCCO3)c3ccccc3n2)cc1 (stereo not given)	-1	-6	-5.5*	-2	0.055*
O=S(=O)(NCc1ccccc1)NCc1ccccc1	1	0	/	0.27	0.083
COCCCNC(=O)/C(C#N)=C/c1ccc(F)cc1	-1	2	-3.9*	-0.89	0.052*
COc1ccccc1/C=C/C=N/NC(=O)CC1C(=O)NN=C1C (stereo not given)	/	-31	-11*	0.31	0.077
COc1ccc(C2=NOC(C(=O)NCc3cccs3)C2)cc1 (stereo not given)	2	-3	3.8*	0.08	0.084
NNC(=O)c1ccc(Cn2cccn2)o1	/	0	/	-0.062	/
COc1ccc2c(c1)nc(N)n2Cc1ccccc1	-11	/	-3*	0.42	0.053*
O=C(NN=C1CCCC1)c1ccccc1OCc1ccc(Cl)cc1	-2	-2	-0.017	-0.49	/
Cc1cc(C(C)(C)C)cc(C)c1Cn1c2[n+](c3ccc(C(F)(F)F)cc31)CCCCC2	-2	0	-4.9*	0.29	0.048*
Cn1c(C(=O)NCCN2CCc3ccccc3C2)cc2c(=O)n(C)c3ccccc3c21	-13	-1	/	-1.2	?
COc1cc(C)nc(OCCNC(=O)COc2ccc(Cl)cc2Cl)n1	-6	-1	/	/	/
CCCNC(=O)CCc1c(C)nc2nc(C)nn2c1C	2	3	/	0.12	/
Cc1cc2oc(=O)cc(Cn3ccnc3)c2cc1C	0	6	-6.3*	0.17	0.077
Cc1ccc2cccc(NC(=S)NC(=O)c3ccn(C)n3)c2n1	2	2	-0.14	/	/
Cc1ccc(C2CC(=O)NC(SCc3ccccc3)=C2C#N)cc1 (stereo not given)	-11	-2	/	-0.0098	0.066*
O=C(NC(=S)NCC1CCCO1)C(c1ccccc1)c1ccccc1 (stereo not given)	5	1	/	-1.5	/
C/C(=N\NC(=S)Nc1c(C)cccc1C)c1ccc(O)cc1	/	-6	/	0.07	0.078
Cc1cccc(OCC(=O)Nc2ccccc2C(=O)N2CCOCC2)c1	-9	/	3.1*	1.3	?
O=C(/C=C/c1ccco1)Nc1cccnc1	-5	/	0.14	0.31	/
CCOC(=O)N1CCN(C(=O)/C(=C\c2ccc(SC)cc2)NC(=O)c2ccccc2)CC1	/	/	/	-1	/
COc1cc(/C=N/N=C(N)N)ccc1OCc1ccccc1Cl	1	16	-3.7*	-0.48	0.055*
CCn1c2ccc(OC)cc2c2nc3ccccc3nc21	4	-4	-0.047	-1.1	/
O=[N+]([O-])c1ccc(Cl)c(S(=O)(=O)N2CCCCCC2)c1	-6	6	0.028	0.039	/
CSc1ccc(/C=C(\NC(=O)c2ccccc2)C(=O)NN)cc1	/	/	/	-0.14	0.074
SMILES	PKD1 kinase inh	Rad51 HR inh	ROMK mod	Cl transport mod	ROMK retest
COc1ccc(OC)c(N(CC(=O)Nc2ccc3c(c2)OCO3)S(=O)(=O)c2ccccc2)c1	-2	0	-2.8*	-1.9	0.075
Cc1ccc(-c2n[nH]c(=S)n2C)cc1	-14	2	1.6	/	/
COc1ccc(C(=O)Nc2ccc3oc(-c4cccnc4)nc3c2)cc1OC	7	6	-1	-0.58	/
COc1ccc(CNC(C)C(=O)Nc2ccc3ccccc3c2)cc1OC (stereo not given)	-1	0	0.56	-0.14	/
Cc1nn(C)c(C(=O)N2CCOCC2)c1Cl	6	2	0.46	0.00068	/
COc1ccc(/C=C(\CC(=O)O)c2nc3ccccc3s2)cc1O	-2	22	0.44	-0.37	/
COc1ccc(S(=O)(=O)NC(C)C(=O)O)cc1 (stereo not given)	-1	-7	1*	-0.062	0.074
O=C(/C=C/c1ccc(F)cc1)N1CCCc2ccccc21	-6	-42	-2.4*	-2.1	?
Cn1c(=O)c2c(nc(Br)n2CCCc2ccccc2)n(C)c1=O	13	/	-4.1*	/	0.063*
